According to ChEMBL document CHEMBL1126160, “Synthesis and structure-activity relationships of 7-diazabicycloalkylquinolones, including danofloxacin, a new quinolone antibacterial agent for veterinary medicine” (J Med Chem, 1992):
In brackets after ≈: the same amount, converted by molar mass.

Tests used:
Pasteurella multocida [1] = experiment: In vivo protective dose was evaluated Pasteurella multocida (59A006) in mouse(sc); type: functional; conditions: read-out: PD50
In short: (§1)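 Female CF-1 mice (15 g), groups of 10, challenged ip with 0.5 mL bacterial suspension (P. multocida 59A006 or E. coli 51A266 at 3.0 × 10^8 cfu/mL; S. choleraesuis 58B010 at 8.5 × 10^2 cfu/mL). Drug given sc or po at 30 min, 4 h and 24 h after challenge; survival recorded at 96 h; PD50 by probit analysis.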

Pasteurella multocida [2] = experiment: In vitro antibacterial activity against aerobically grown Pasteurella multocida (59A006); type: functional
In short: (§2)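 Agar dilution MICs. Aerobic strains were tested on brain heart infusion agar and incubated aerobically at 37 °C for 18–20 h.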

Phocaeicola vulgatus = experiment: In vitro antibacterial activity against anaerobically grown Bacteroides vulgatus (78D029); type: functional
In short: (§3)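 Agar dilution MICs. Anaerobic strains were tested on tryptose agar with 5% bovine blood and incubated 48 h at 39 °C in an anaerobe chamber under N2/CO2/H2 (80:10:10).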

Salmonella enterica [3] = experiment: In vitro antibacterial activity against aerobically grown Salmonella choleraesuis (58B015); type: functional
Escherichia coli [4] = experiment: In vitro antibacterial activity against aerobically grown Escherichia coli (51A538); type: functional; in short: as §2
[5] = system: Actinobacillus pleuropneumoniae; experiment: In vitro antibacterial activity against anaerobically grown Actinobacillus pleuropneumoniae ([…]); type: functional; in short: as §3
[6] = In vitro antibacterial activity against Aerobically grown Pasteurella haemolytica (59B018); type: functional; conditions: Mannheimia haemolytica; in short: as §2
Escherichia coli [7] = experiment: Escherichia coli DNA cleavage endpoint value which is the minimum amount required (in micro g/mL) to induce detectable cleavage of supercoiled pBR322 substrate to linear form (gyrase); type: functional; conditions: read-out: MIC
In short: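 DNA gyrase A and B subunits were purified from E. coli overproducers. About 2 units of holoenzyme were incubated with pBR322 in Tris-HCl pH 7.5 containing MgCl2, spermidine, DTT, 0.2 mM ATP, BSA and tRNA. Drug was added as 2-fold serial dilutions, and reactions ran for 60 min at 25 °C. Reactions were stopped with SDS and proteinase K, then run on agarose and stained with ethidium. The endpoint was the lowest concentration giving detectable linear DNA.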

Clostridium perfringens = experiment: microbe, parasite or virus in culture; type: functional
Trueperella pyogenes = experiment: In vitro antibacterial activity against anaerobically grown Actinomyces pyogenes (14D002); type: functional; in short: as §3
Staphylococcus aureus [8] = experiment: In vitro antibacterial activity against aerobically grown Staphylococcus aureus (54B004); type: functional; in short: as §2
[9] = In vitro evaluation for antibacterial activity against anaerobically grown Treponema hyodysenteriae (94A007); type: functional; conditions: Brachyspira hyodysenteriae
[10] = system: Bordetella bronchiseptica; experiment: In vitro antibacterial activity against aerobically grown Bordetella bronchiseptica (73A009); type: functional; in short: as §2
Escherichia coli [11] = experiment: In vitro antibacterial activity against Aerobically grown Escherichia coli (51A538); type: functional; in short: as §2
Pasteurella multocida [12] = experiment: In vitro antibacterial activity against Aerobically grown Pasteurella multocida (59A006); type: functional; in short: as §2
[13] = system: Bordetella bronchiseptica; experiment: In vitro antibacterial activity against Aerobically grown Bordetella bronchiseptica (73A009); type: functional; in short: as §2
Salmonella enterica [14] = experiment: In vitro antibacterial activity against Aerobically grown Salmonella choleraesuis (58B015); type: functional
Staphylococcus aureus [15] = experiment: In vitro antibacterial activity against Aerobically grown Staphylococcus aureus (54B004); type: functional; in short: as §2
Escherichia coli [16] = experiment: In vivo protective dose was evaluated against Escherichia coli (51A266) in mouse(sc); type: functional; conditions: read-out: PD50; in short: as §1
[17] = Compound was evaluated for aqueous solubility at pH 7.2; conditions: buffer
Pasteurella multocida [18] = experiment: In vivo protective dose was evaluated against Pasteurella multocida (59A006) in mouse(sc); type: functional; conditions: read-out: PD50; in short: as §1
[19] = system: Actinobacillus pleuropneumoniae; experiment: Compound was evaluated for minimum effective dose against Actinobacillus pleuropneumonia, intramuscular dose administration; conditions: im, read-out: MED
Escherichia coli [20] = experiment: In vivo protective dose was evaluated against Escherichia coli (51A266) in mouse(po); type: functional; conditions: read-out: PD50; in short: as §1
Pasteurella multocida [21] = experiment: In vivo protective dose was evaluated against Pasteurella multocida (59A006) in mouse(po); type: functional; conditions: read-out: PD50; in short: as §1
Mannheimia haemolytica = experiment: Compound was evaluated for minimum effective dose against Pasteurella haemolytica, intramuscular dose administration; type: functional; conditions: im, read-out: MED
In short: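 Calves acid-treated intratracheally with 0.6 mL 8% acetic acid at 24 h and 4 h before endotracheal challenge with 50 mL P. haemolytica B280PA (~5 × 10^8 cfu/mL). im dosing of 2.5% or 5% solution in sterile water, day 0 and day 1 (SID × 2). Clinical signs and temperature recorded days 0–5; lungs scored and cultured. MED = lowest dose giving significant (65%) reduction of lung pathology.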

Row | Compound | ED50 (Pasteurella multocida [1]) [mg/kg] | MIC (Pasteurella multocida [2]) [µg/mL] | MIC (Phocaeicola vulgatus) [µg/mL] | MIC (Salmonella enterica [3]) [µg/mL] | MIC (Escherichia coli [4]) [µg/mL] | MIC [5] [µg/mL] | MIC [6] [µg/mL] | minimum concentration inducing gyrase-mediated DNA cleavage (Escherichia coli [7]) [µg/mL] | MIC (Clostridium perfringens) [µg/mL] | MIC (Trueperella pyogenes) [µg/mL] | MIC (Staphylococcus aureus [8]) [µg/mL] | MIC [9] [µg/mL] | MIC [10] [µg/mL] | ED50 (Escherichia coli [16]) [mg/kg] | ED50 (Pasteurella multocida [18]) [mg/kg] | further results
1 | CCn1cc(C(=O)O)c(=O)c2cc(F)c(N3CC[C@H]4CCC(C3)N4C)cc21 | 1.03 | 0.39 (≈ 1.04 µM) | > 3.13 | > 1.56 | > 1.56 | 0.78 (≈ 2.09 µM) | 1.56 (≈ 4.18 µM) | 1.56 | 1.56 (≈ 4.18 µM) | > 3.13 | 1.56 (≈ 4.18 µM) | > 3.13 | > 1.56 | – | – | –
2 | CN1C[C@@H]2C[C@H]1CN2c1c(F)cc2c(=O)c(C(=O)O)cn(-c3ccc(F)cc3)c2c1Cl | – | – | > 3.13 | – | – | 0.78 (≈ 1.75 µM) | 0.78 (≈ 1.75 µM) | 1.56 | 0.78 (≈ 1.75 µM) | > 3.13 | – | > 3.13 | – | – | – | MIC (Escherichia coli [11]): 0.78 µg/mL (≈ 1.75 µM); MIC (Pasteurella multocida [12]): 0.05 µg/mL (≈ 0.112 µM); MIC [13]: > 1.56 µg/mL; MIC (Salmonella enterica [14]): 1.56 µg/mL (≈ 3.5 µM); MIC (Staphylococcus aureus [15]): 0.78 µg/mL (≈ 1.75 µM)
3 | O=C(O)c1cn(C2CC2)c2cc(N3C[C@@H]4C[C@H]3CN4)c(F)cc2c1=O | – | 0.2 (≈ 0.582 µM) | > 3.13 | 0.05 (≈ 0.146 µM) | 0.1 (≈ 0.291 µM) | 0.1 (≈ 0.291 µM) | 0.2 (≈ 0.582 µM) | 0.39 | 0.1 (≈ 0.291 µM) | 3.13 (≈ 9.12 µM) | 1.56 (≈ 4.54 µM) | 1.56 (≈ 4.54 µM) | > 1.56 | 0.92 | 0.2 | solubility [17]: 77 µg/mL (≈ 224 µM)
4 | CN1C[C@H]2C[C@@H]1CN2c1cc2c(cc1F)c(=O)c(C(=O)O)cn2C1CC1 | 0.22 | 0.02 (≈ 0.056 µM) | 3.13 (≈ 8.76 µM) | 0.1 (≈ 0.28 µM) | 0.05 (≈ 0.14 µM) | 0.05 (≈ 0.14 µM) | 0.05 (≈ 0.14 µM) | 0.19 | 0.2 (≈ 0.56 µM) | 3.13 (≈ 8.76 µM) | 0.39 (≈ 1.09 µM) | 1.56 (≈ 4.37 µM) | 1.56 (≈ 4.37 µM) | – | – | –
5 | CN1[C@@H]2CC[C@H]1CN(c1cc3c(cc1F)c(=O)c(C(=O)O)cn3C1CC1)C2 | – | 0.05 (≈ 0.135 µM) | 1.56 (≈ 4.2 µM) | 0.2 (≈ 0.538 µM) | 0.1 (≈ 0.269 µM) | 0.39 (≈ 1.05 µM) | 0.1 (≈ 0.269 µM) | 0.78 | 0.1 (≈ 0.269 µM) | 3.13 (≈ 8.43 µM) | 0.1 (≈ 0.269 µM) | 0.78 (≈ 2.1 µM) | 1.56 (≈ 4.2 µM) | 0.15 | 0.37 | minimal effective dose [19]: 0.3 mg/kg; ED50 (Escherichia coli [20]): 3.8 mg/kg; ED50 (Pasteurella multocida [21]): 0.98 mg/kg; minimal effective dose (Mannheimia haemolytica): 0.3 mg/kg
